# Screening data from PubChem.
# ABHD5-PLIN5 inh = ABHD5-PLIN5 interaction inhibitors, primary screen, cell lysate, split luciferase complementation, luminescence. Perilipin-5 (Homo sapiens) + 1-acylglycerol-3-phosphate O-acyltransferase ABHD5 (Homo …. Split G. princeps luciferase complementation, 4 h. inhibition, % at 4 µM. hit rate 0.78% among 360,000;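 active means inhibition above the mean inhibition across every tested compound plus 3 SD, cut at about 22% in these data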
# Exocytosis inh = LAMP-1 surface exposure blockers, TALL-104 cells – cell-based, flow cytometry, MLPCN library, primary screen. TALL-104 LAMP-1 surface exposure; cells stimulated with thapsigargin and PMA. inhibition, % at 10 µM. hit rate 0.66% among 360,000;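 active means inhibition above about 55%, limit read from the data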
# UPR XBP1 act = activators of adaptive XBP1 UPR arm, primary screen, cell-based, CHO-XBP1 luciferase reporter, luminescence, uHTS. activation, % at 20 µM. AID 463104, 2010. IRE1-XBP1 UPR activation; percent of tunicamycin response, DMSO as zero. hit rate 0.33% among 330,000;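 active means versus positive control, 20 µM dose yields 30% or more activation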
#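 Material: CHO cell line with stable XBP1 luciferase reporter; buffer or medium: F12 medium containing 10% fetal bovine serum; compound: single point, 20 µM final compound, 1% DMSO; incubation: 6 h treatment, 37 °C; measured by: glow luminescence from Steady-Glo reagent; evaluation: activation, % of tunicamycin; control set: tunicamycin high, DMSO low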
# Mdm2 MdmX PPI = inhibitors of human Mdm2-MdmX association, primary screen, cell-based, luminescence, split luciferase, SaOS-2, uHTS; SaOS-2 split-luciferase Mdm2/MdmX complementation; inhibition, % at 8 µM; hit rate 3% among 330,000; AID 485346, 2010;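 active means inhibition of at least 50% at 8 µM in the primary screen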
# UPR CHOP act = activators of apoptotic CHOP UPR arm, primary screen, cell-based, CHO-CHOP luciferase reporter, luminescence, uHTS; UPR activation; percent of tunicamycin response over DMSO baseline; activation, % at 10 µM; hit rate 0.34% among 330,000;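 active means at 10 µM dose, activation of 40% or more, normalized to positive control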
#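 Assay system: CHO-CHOP cells, stable luciferase reporter of PERK-eIF2a-CHOP signalling / Buffer or medium: F12 plus 10% serum / Compound dosing: one dose, 10 µM in 0.5% DMSO / Times: 6 h compound treatment, 37 °C / Technique: luciferase luminescence / Read-out: % reporter activation, DMSO baseline versus tunicamycin full activation / Benchmarks: tunicamycin and DMSO controls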
# Mdm2-MdmX conf = Mdm2-MdmX complex disruptors, retested hits, confirmation, luminescence, single concentration | shares compounds with Mdm2 MdmX PPI | Mdm2-MdmX binding, luminescent assay | inhibition, % at 8 µM | hit rate 55% among 10,000 | AID 489028, 2010; in the data active means inhibition above about 40%
# FLuc counter = full-length luciferase signal inhibition, confirmation, counter-screen for Mdm2/MdmX interaction inhibitor project, cell-based, single concentration, SaOS-2 | shares compounds with Mdm2 MdmX PPI | SaOS-2 full-length luciferase counterscreen, luminescence | inhibition, % at 8 µM | hit rate 77% among 6,200;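 active means mean inhibition at 8 µM reaching about 37%, which flags the compound as non-specific, limit read from the data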;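 further: p53-null SaOS-2 cells with luciferase driven by a doxycycline-inducible promoter; compound on cells about two nights before reading with doxycycline added after day one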
# Numbers stand for hits; . = inactive; / = no result given. Sampled rows, rich in hits. Any-hit rate of the full collection: about 4%.
SMILES,ABHD5-PLIN5 inh,Exocytosis inh,UPR XBP1 act,Mdm2 MdmX PPI,UPR CHOP act,Mdm2-MdmX conf,FLuc counter
CCC1(C)Cc2c(sc(NC(=S)NC(=O)c3ccccc3)c2C#N)CO1 (centres undefined),.,.,.,.,.,/,/
CC(Sc1nnc(C(F)(F)F)n1C)C(=O)Nc1ccc(N2CCOCC2)cc1 (centres undefined),.,.,.,.,.,/,/
O=c1c2c(nc3nc(NCc4ccccc4Cl)[nH]n13)CCC2,/,/,.,67,.,.,/
O=C(Cc1ccc(S(=O)(=O)N2CCOCC2)s1)Nc1ccccc1N1CCOCC1,.,.,.,.,.,/,/
COc1ccc(CC(=O)OCC(=O)c2ccc(OC)cc2)cc1,.,.,.,.,.,/,/
C[C@H](c1ccccc1)N1C[C@@H](COCc2ccccc2)Oc2cc(N3CC[C@H](N(C)C)C3)ccc2S1(=O)=O,.,.,/,/,/,/,/
CCOC(=O)CCC(NC(=O)c1ccccc1C(=O)NC(CCC(=O)OCC)C(=O)OCC)C(=O)OCC (centres undefined),.,.,.,.,.,/,/
CCOC(=O)C1(Cc2cccc(OC)c2)CCN(Cc2cccc3cnccc23)CC1,.,.,.,.,.,/,/
Cc1ccc2c(c1)Oc1ccc(NC(=O)CCCl)cc1C(=O)N2,.,.,.,66.6,.,68.0,101.5
OCCNc1nc(-c2ccccc2)c2cc(Br)ccc2n1,.,.,.,.,.,/,/
O=C(c1ccccc1)c1coc2ccc(O)c(Cl)c12,.,.,.,.,.,/,/
O=c1c2cccnc2[nH]c(=S)n1CCC1=CCCCC1,.,.,.,63.0,.,.,/
COc1ccc(NS(=O)(=O)c2cc(NC(=O)c3ccc(Cl)cc3)ccc2N2CCOCC2)cc1,.,.,.,82,.,67,.
CC1(C)N=C(SCC(=O)Nc2ccc(Cl)cc2)C(c2ccc(Cl)cc2)=N1,.,.,.,56,.,.,/
Cc1ccc(CC(=O)Nc2cc(C)ccn2)cc1,.,.,.,.,.,/,/
COC(=O)C(Cc1c[nH]c2ccccc12)NC(=O)c1ccc2nc[nH]c2c1 (centres undefined),.,.,.,.,.,/,/
CC(=O)c1cc(Cl)ccc1OC(=O)c1ccco1,.,.,.,.,.,/,/
CNC(=O)CN(c1cc(OCCOC)c(Cl)cc1Cl)S(=O)(=O)c1ccc(OC)cc1,.,.,.,56.5,.,48.1,79.3
Cc1cc(O)c(C)c(O)c1/C=N/NC(=O)c1cccnc1,.,.,.,57.4,.,45.4,68.8
O=c1cc(CN2CCN(C/C=C/c3ccccc3)CC2)c2cc(O)c(-c3ccccc3)cc2o1,.,.,.,50,.,42,65
COc1ccc(S(=O)(=O)NCc2ccccn2)cc1NC(=O)c1ccccc1C,.,.,.,52.3,.,70.8,63.3
COc1cccc(NC(=O)CN(C)C(=O)c2cc(-c3ccccc3)nc3ccccc23)c1,.,.,.,.,.,/,/
CN(O)/C=C1\C(=O)Nc2ccccc21,.,.,.,.,.,/,/
O=C(CCS(=O)(=O)c1ccccc1)N(CCCN1CCOCC1)c1nc2c(F)cccc2s1,.,.,.,79,.,58,38
CCOC(=O)c1c(C)n(C)c2ccc(O)c(CN3CCCCC3)c12,.,.,.,.,.,/,/
SMILES,ABHD5-PLIN5 inh,Exocytosis inh,UPR XBP1 act,Mdm2 MdmX PPI,UPR CHOP act,Mdm2-MdmX conf,FLuc counter
COc1ccc2[nH]c3nc(SCC(=O)Nc4ccc5c(c4)OCO5)nnc3c2c1,.,.,.,66,.,.,/
COc1ccc(OC)c(Nc2nc(-c3cccc([N+](=O)[O-])c3)nc3ccccc23)c1,.,.,.,60,.,.,/
CCC1=C(OC(=O)N(CC)CC)N2C(=O)OC(=NCC(=O)OC)[C@]2(C)[C@H]2C1=CC[C@H]1C(=O)N(CC(=O)OC)C(=O)[C@H]12,.,.,.,.,.,/,/
C(=N\Nc1nncc2ccccc12)/c1ccccn1,.,.,.,79,.,79,.
CCOc1ccccc1NC(=O)c1nc(S(=O)(=O)Cc2ccccc2)ncc1Cl,.,.,.,97.1,.,96.8,.
Nc1nc(-c2ccccc2)cc(-c2ccccc2O)n1,.,.,.,80,.,.,/
CCOC(=O)/C(C(=O)Nc1ccc(Br)cc1)=C1/NC(C)(C)Cc2ccccc21,.,.,.,.,.,/,/
COc1cccc(-c2cc(=O)c3cc(NC(=O)c4ccc(N(C)C)cc4)ccc3[nH]2)c1,/,/,.,65.0,.,60.0,71.1
N#Cc1ccc(C(=O)Nc2cc(S(=O)(=O)Nc3ccc(Cl)cc3)ccc2N2CCCCC2)cc1,.,.,.,.,.,/,/
Cc1csc(NC(=O)CSc2nnc3c4ccccc4nc(C(C)(C)C)n23)n1,.,.,.,69,.,60,57
O=[N+]([O-])c1cc(C(F)(F)F)ccc1Cl,.,.,.,.,.,/,/
Cc1ccc2nc(C(F)(F)F)c(C#N)c(N)c2c1,.,.,.,85,.,67,.
COc1ccc(-c2cc(-c3ccc(O)cc3)nc(N)c2C#N)cc1,.,.,.,62,.,.,/
CSc1c(CC(=O)Nc2ccccc2)n(Cc2ccccc2)c2ccccc12,.,.,.,60,.,.,/
COC(=O)c1cc(=O)n(Cc2ccc3c(c2)OCO3)c(=Nc2ccccc2)s1,.,.,.,.,.,/,/
CCOC(=O)C1=C(C)NC(C)=C(C(=O)OCC)C1C(=O)OCC(N)=O,.,.,.,.,.,/,/
COc1ccc(-n2c(C)c([N+](=O)[O-])c3ccc(O)c(CN4CCCCC4)c32)cc1,.,63.3,.,77.3,.,58.4,.
O=[N+]([O-])c1cccc2cnccc12,.,.,/,/,/,/,/
Cc1occc1C(=O)N/N=C/c1c(O)ccc2ccccc12,.,.,.,84,.,83,.
O=C(Nc1ccc(Cl)cc1)c1nc[nH]c1C(=O)NCCN(CCNC(=O)c1[nH]cnc1C(=O)Nc1ccc(Cl)cc1)CCNC(=O)c1[nH]cnc1C(=O)Nc1ccc(Cl)cc1,.,.,.,100.5,.,97.5,55.7
